# Reference: ChEMBL document CHEMBL3244020, “Trichloroacetamidines, a new class of positive inotropic agents” (J Med Chem, 1978)
# The source made the active and inactive calls. The calls are words filed in the database; no cut-off is given here.
# What was measured:
# [1] = (§1) Positive inotropic activity in cat heart papillary muscle assessed as increase in contractile force at 10 ug/mL measured for 5 to 30 mins; format: functional, Felis catus, Muscle tissue
# Outline: (§2)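 Right-ventricular cat papillary muscles in Krebs–Henseleit at 37 °C, field-stimulated at 1/s (4–10 ms, 6–10 V). Muscles equilibrated about 90 min, until force fell to 25–30% of original. Compound added and force recorded at 5, 10, 20 and 30 min, followed by ouabain 0.5 μg/mL. Positives were retested on three more preparations at ≥3 concentrations. Scored as mg increase in contractile force.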
# [2] = organism: Felis catus; experiment: Positive inotropic activity in cat heart papillary muscle assessed as increase in contractile force up to 10 ug/mL measured for 5 to 30 mins in presence of beta-adrenergic inhibitor sotalol; format: functional, tissue-based
# Outline: (§3)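 Cat right-ventricular papillary muscle in Krebs–Henseleit at 37 °C, electrically driven at 1/s. Force recorded 5–30 min after compound, in the presence of the β-blocker sotalol at 10 μg/mL. Scored as mg increase in contractile force.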
# [3] = organism: Felis catus; experiment: Positive inotropic activity in cat heart papillary muscle assessed as increase in contractile force at 10 ug/mL measured for 5 to 30 mins in presence of beta-adrenergic inhibitor sotalol; format: functional, tissue-based; outline: as §3
# [4] = Positive inotropic activity in cat heart papillary muscle assessed as concentration required to increase contractile force by 500 mg measured for 5 to 30 mins; format: functional, Felis catus, Muscle tissue; outline: as §2
# [5] = (§4) Positive inotropic activity in cat heart papillary muscle assessed as increase in contractile force at 0.63 ug/mL measured for 5 to 30 mins; format: functional, Felis catus, Muscle tissue
# Outline: (§5)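 Right-ventricular papillary muscles from cat hearts in a 100-mL bath of Krebs–Henseleit solution at 37 °C, driven electrically with square waves of 4–10 ms, 6–10 V, 1/s. Equilibrated about 90 min until force fell to 25–30% of initial. Compound added, contractile force read at 5, 10, 20 and 30 min, then ouabain 0.5 μg/mL as a responsiveness check. Positive inotropy means a rise above 20%.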
# [6] = Positive inotropic activity in cat heart papillary muscle assessed as increase in contractile force at 2.5 ug/mL measured for 5 to 30 mins; format: functional, Felis catus, Muscle tissue; outline: as §2
# [7] = organism: Cavia porcellus; experiment: (§6) Inhibition of guinea pig kidney Na+-K+ dependent ATPase after 10 to 20 mins
# Outline: (§7)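 Partially purified membrane ATPase from calf heart or guinea pig renal cortex. Reaction started by final addition of enzyme. Incubated at 37 °C under air, with aliquots taken at 10 and 20 min. Liberated phosphate measured by the Lowry–Lopez method. I50 came from log inhibitor vs percent inhibition lines, at least three points. This was done only where acute inhibition was >50% at 1 × 10⁻³ M.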
# [8] = (§8) Inhibition of calf heart Na+-K+ dependent ATPase after 10 to 20 mins; design: species or system Bos taurus; settings: read-out: I50; outline: as §7
# [9] = organism: Felis catus; experiment: Positive inotropic activity in heart papillary muscle isolated from reserpine-treated cat assessed as increase in contractile force at 10 ug/mL measured for 5 to 30 mins; format: functional, tissue-based; settings: Muscle tissue
# Outline: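 Cats pretreated with reserpine 0.5 mg/kg ip before papillary muscle isolation. Right-ventricular muscles kept in Krebs–Henseleit at 37 °C, stimulated at 1/s, and force recorded at 5–30 min after compound addition.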
# [10] = Inhibition of calf heart Na+-K+ dependent ATPase preincubated for 30 mins measured after 10 to 20 mins; design: species or system Bos taurus; settings: read-out: I50
# Outline: (§9)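 Partially purified membrane ATPase from calf heart or guinea pig renal cortex. Inhibitor plus enzyme were preincubated 30 min at 10× final concentrations, then added to the otherwise complete assay system. Incubated at 37 °C under air, with aliquots taken at 10 and 20 min. Liberated phosphate measured by the Lowry–Lopez method. I50 came from log inhibitor vs percent inhibition lines, at least three points.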
# [11] = organism: Felis catus; experiment: as §1; format: functional; settings: Muscle tissue; outline: as §2
# [12] = organism: Felis catus; experiment: as §4; format: functional; settings: Muscle tissue; outline: as §5
# [13] = Dissociation constant, pKa of the compound; format: physicochemical
# Outline: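 pKa determined in water or in 30% EtOH–70% H2O, depending on compound.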
# [14] = as §6; design: species or system Cavia porcellus; settings: read-out: I50; outline: as §7
# [15] = Inhibition of guinea pig kidney Na+-K+ dependent ATPase preincubated for 30 mins measured after 10 to 20 mins; design: species or system Cavia porcellus; settings: read-out: I50; outline: as §9
# [16] = Positive inotropic activity in cat heart papillary muscle assessed as increase in contractile force at 0.8 ug/mL measured for 5 mins (reference value: 1080 mg); format: functional, Felis catus, Muscle tissue
# [17] = Positive inotropic activity in cat heart papillary muscle assessed as increase in contractile force at 0.156 ug/mL measured for 5 to 30 mins; format: functional, Felis catus, Muscle tissue
# Outline: (§10)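 Right-ventricular cat papillary muscles in Krebs–Henseleit solution at 37 °C, paced at 1/s (4–10 ms, 6–10 V square waves). Equilibrated about 90 min; compound added once force had fallen to 25–30% of original (1.5–2 h). Force recorded 5, 10, 20 and 30 min after addition, then ouabain 0.5 μg/mL added. Increase over 20% scored positive. Actives retested on three further preparations at ≥3 concentrations.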
# [18] = Positive inotropic activity in cat heart papillary muscle assessed as increase in contractile force at 2 ug/mL measured for 5 to 30 mins; format: functional, Felis catus, Muscle tissue; outline: as §10
# [19] = Positive inotropic activity in cat heart papillary muscle assessed as increase in contractile force at 0.5 ug/mL measured for 5 to 30 mins; format: functional, Felis catus, Muscle tissue; outline: as §10
# [20] = Positive inotropic activity in cat heart papillary muscle assessed as increase in contractile force at 1 ug/mL measured for 5 to 30 mins; format: functional, Felis catus, Muscle tissue; outline: as §10
# [21] = test system: Canis familiaris; experiment: Positive inotropic activity in Beagle dog assessed as increase in left ventricular contractile force at 50 mg/kg, iv; format: functional, organism-based; design: dose 50 mg/kg; settings: Canis lupus familiaris, Heart left ventricle
# [22] = organism: Bos taurus; experiment: as §8; outline: as §7
Structure (SMILES),Activity [1] [mg],Activity [2],Activity [4] [µg/mL],Activity [6] [mg],also measured
CC(=O)Nc1ccc(OCC(O)CNC(=N)C(Cl)(Cl)Cl)cc1 (stereo not given),201,Active,–,–,–
CN(C)C(=N)C(Cl)(Cl)Cl.Cl,>600,Active,–,–,–
CNC(=N)C(Cl)(Cl)Cl.Cl,>600,–,0.98,>600,Activity [3]: inactive; Activity [5]: 201 mg; I50 [7]: inactive; IC50 [8]: 1000 µM
CC(=O)OC(CNC(=N)C(Cl)(Cl)Cl)COc1ccccc1.Cl (stereo not given),>600,Active,4.96,201,Activity [5]: <200 mg; Activity [9]: Active; IC50 [8]: 170 µM; IC50 [10]: 70 µM
N=C(NCCc1ccccc1)C(Cl)(Cl)Cl,–,–,–,–,Activity [11]: inactive
ClC(Cl)(Cl)C1=NCCN1,>600,Active,4.86,201,Activity [5]: <200 mg
C=CCN/C(=N\C)C(Cl)(Cl)Cl.Cl,>600,Active,3.89,201,Activity [12]: inactive
N=C(NCC(O)COc1ccccc1)C(Cl)(Cl)Cl (stereo not given),201,Active,–,–,–
COc1ccc(CNC(=N)C(F)(Cl)Cl)cc1,–,–,–,–,pKa [13]: 6.18; IC50 [14]: 15 µM; IC50 [15]: 2 µM; IC50 [8]: 20 µM; IC50 [10]: 2 µM
CC(CCc1ccc(O)cc1)NCCc1ccc(O)c(O)c1 (stereo not given) [DOBUTAMINE],–,–,–,–,Activity [16]: 1640 mg
C[C@@H](NC(=N)C(Cl)(Cl)Cl)c1ccccc1,–,–,–,–,Activity [11]: inactive
Cl.N=C(NCCc1ccc(O)c(O)c1)C(Cl)(Cl)Cl,201,–,>10,<200,Activity [3]: inactive; Activity [12]: inactive
Cl.N=C(NCCCO)C(Cl)(Cl)Cl,201,Active,>10,<200,–
Cc1ccc(CNC(=N)C(Cl)(Cl)Cl)cc1.Cl,>600,Active,8.43,<200,Activity [5]: <200 mg
ClC(Cl)(Cl)C1=NCCCN1,>600,–,2.77,201,Activity [3]: inactive; Activity [17]: <200 mg
C/N=C(\NCC1CC1)C(Cl)(Cl)Cl.Cl,>600,Active,–,–,–
C=CCNC(=N)C(Cl)(Cl)Cl.Cl,>600,–,2.78,201,Activity [3]: inactive; Activity [12]: inactive; Activity [9]: Active
C[C@@H]1O[C@@H](O[C@H]2C[C@@H](O)[C@]3(CO)[C@H]4[C@H](O)C[C@]5(C)[C@@H](C6=CC(=O)OC6)CC[C@]5(O)[C@@H]4CC[C@]3(O)C2)[C@H](O)[C@H](O)[C@H]1O [OUABAIN],–,–,–,–,Activity [18]: >600 mg; Activity [19]: 201 mg; Activity [20]: >600 mg; Activity [21]: Active; IC50 [14]: 0.5 µM; IC50 [8]: 0.5 µM; IC50 [10]: 0.2 µM
N=C(NCCc1c[nH]c2ccccc12)C(Cl)(Cl)Cl,>600,Active,2.33,201,Activity [17]: 201 mg; IC50 [14]: 150 µM; IC50 [15]: 4 µM; IC50 [8]: 33 µM
N=C(NCc1cn(C(=O)c2ccccc2)c2ccccc12)C(Cl)(Cl)Cl,>600,Active,6.2,201,Activity [5]: <200 mg; Activity [9]: Active
C=CCN(CC=C)C(=N)C(Cl)(Cl)Cl,–,–,–,–,Activity [11]: inactive

Structure (SMILES),Activity [1] [mg],Activity [2],Activity [4] [µg/mL],Activity [6] [mg],also measured
CCCNC(=N)C(Cl)(Cl)Cl.Cl,>600,Active,2.22,201,Activity [17]: < 200 mg
COc1ccc(CNC(=N)C(Cl)(Cl)Br)cc1,–,–,–,–,pKa [13]: 6.15
N=C(NCc1ccccc1CO)C(Cl)(Cl)Cl,201,Active,–,–,I50 [7]: inactive; I50 [22]: inactive
C[C@H](NC(=N)C(Cl)(Cl)Cl)c1ccccc1.Cl,<200,Active,>10,–,–
COc1cccc(CNC(=N)C(Cl)(Cl)Cl)c1.Cl,201,Active,>10,–,–
Cn1cc(CNC(=N)C(Cl)(Cl)Cl)c2ccccc21,201,Active,–,–,–
COC(CNC(=N)C(Cl)(Cl)Cl)COc1ccccc1 (stereo not given),201,Active,–,–,–
N=C(NCCc1ccc(O)cc1)C(Cl)(Cl)Cl,>600,Active,–,–,–
C/N=C(\N(C)C)C(Cl)(Cl)Cl,–,–,–,–,Activity [3]: inactive
COc1ccc(CNC(=N)C(Cl)(Cl)Cl)cc1.Cl,>600,Active,4.99,201,Activity [5]: <200 mg; Activity [9]: Active; pKa [13]: 6; IC50 [14]: 800 µM; IC50 [15]: 100 µM; IC50 [8]: 20 µM; IC50 [10]: 5 µM
N=C(NCC(O)c1ccccc1)C(Cl)(Cl)Cl (stereo not given),>600,Active,–,–,–
COc1ccccc1CNC(=N)C(Cl)(Cl)Cl.Cl,201,Active,4.75,201,Activity [5]: <200 mg; Activity [9]: Active
Cl.N=C(NCCCNC(=N)C(Cl)(Cl)Cl)C(Cl)(Cl)Cl,<200,Active,>10,–,–
N=C(NCc1ccccc1)C(Cl)(Cl)Cl,<200,Active,–,–,–
N=C(NCCO)C(Cl)(Cl)Cl,>600,Active,5.5,<200,Activity [12]: inactive
Cl.N=C(N)C(Cl)(Cl)Cl,>600,Active,2.68,201,Activity [5]: <200 mg; Activity [9]: Active
O=C(NCCO)C(Cl)(Cl)Cl,–,Active,–,–,Activity [11]: inactive
Cl.N=C(NCC1CC1)C(Cl)(Cl)Cl,201,Active,3.21,201,Activity [5]: <200 mg; Activity [9]: Active
N=C(Nc1ccccc1)C(Cl)(Cl)Cl,–,–,–,–,Activity [11]: inactive
C=CCN(C)C(=N)C(Cl)(Cl)Cl.O=C(O)/C=C\C(=O)O,>600,Active,5.47,201,Activity [5]: <200 mg
